Assay results as given in paper PMC6931396 (Journal of medicinal chemistry, 2019).

Legend:
[1] = tested on: TOPFlash luciferase reporter (three wild-type Tcf4 binding sites) in β-catenin activated HEK293 cells; assay: TOPFlash luciferase reporter assay; assay type: cell-based; details: 24 h
Summary of the method: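 HEK293 cells were co-transfected with FuGENE 6, using 45 ng TOPFlash or FOPFlash reporter plus 135 ng pcDNA3.1-β-catenin. Cells were grown 24 h in DMEM with 10% FBS at 37 °C, then treated with test compound at various concentrations. After 24 h, luciferase activity was read by a dual-luciferase system, normalized, and compared with DMSO-treated cells. Triplicate; unpaired two-tailed t-test.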

[2] = target: T1, β-catenin/Tcf PPI (human β-catenin residues 138–781 / fluorescein-labeled human Tcf4 residues 7–51) (Homo sapiens, UniProt P35222); assay type: binding
T1 sequence (P35222 138-781): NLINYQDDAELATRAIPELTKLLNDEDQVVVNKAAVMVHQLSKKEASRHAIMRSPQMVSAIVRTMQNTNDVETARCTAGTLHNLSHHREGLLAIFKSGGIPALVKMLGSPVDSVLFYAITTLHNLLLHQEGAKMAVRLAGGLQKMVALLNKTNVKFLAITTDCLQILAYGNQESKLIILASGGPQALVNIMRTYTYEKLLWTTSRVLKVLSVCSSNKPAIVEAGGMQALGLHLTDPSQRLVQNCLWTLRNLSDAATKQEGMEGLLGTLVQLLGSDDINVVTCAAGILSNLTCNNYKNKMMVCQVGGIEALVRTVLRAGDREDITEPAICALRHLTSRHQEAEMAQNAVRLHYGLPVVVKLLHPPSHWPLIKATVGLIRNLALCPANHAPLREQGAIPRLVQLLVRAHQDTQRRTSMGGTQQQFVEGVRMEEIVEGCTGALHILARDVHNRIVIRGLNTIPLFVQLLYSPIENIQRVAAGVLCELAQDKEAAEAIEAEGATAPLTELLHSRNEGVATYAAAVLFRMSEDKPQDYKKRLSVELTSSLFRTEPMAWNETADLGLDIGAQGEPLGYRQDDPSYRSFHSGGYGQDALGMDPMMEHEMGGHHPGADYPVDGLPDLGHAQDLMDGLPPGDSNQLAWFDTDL

[3] = tested on: SW480 cells; assay: HPLC–MS based cell bioavailability assay; assay type: in vitro ADME; details: for cell-bound concentration: 37 °C, 3 h incubation in 5 mL DMEM with 10% FBS, input concentration 25 μM
[4] = unless converted into the ester form; previous study; cited from earlier work
[5] = tested on: β-catenin/Tcf PPI in HCT116 cells; assay: Co-IP in HCT116 cells, β-catenin/Tcf; assay type: cell-based; details: HCT116 cells treated 24 h
[6] = tested on: β-catenin/E-cadherin PPI in HCT116 cells; assay: Co-IP in HCT116 cells, β-catenin/E-cadherin; assay type: cell-based; details: concentrations sufficient to disrupt β-catenin/Tcf PPI
[7] = tested on: β-catenin/APC PPI in HCT116 cells; assay: Co-IP in HCT116 cells, β-catenin/APC; assay type: cell-based; details: concentrations sufficient to disrupt β-catenin/Tcf PPI
[8] = tested on: TNBC MDA-MB-231 cells; assay: Scratch wound healing assay; assay type: cell-based, human; details: 10 μM, 10% serum, mitomycin 10 μg/mL, 14 h
Summary of the method: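 Wounds were scraped with a sterile 200 µL pipette tip into ~70–80% confluent MDA-MB-231 monolayers. Cells were kept in DMEM with 10% FBS plus 10 µg/mL mitomycin to block proliferation, with test compound or vehicle (0.2% DMSO). Wounds were imaged immediately and at 14 h. […] Mean ± SD, n=3.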

[9] = tested on: TNBC MDA-MB-231 cells; assay: Matrigel invasion assay; assay type: cell-based, human; details: 10 μM, 24 h

## NC(=O)CC[C@H](NC(=O)[C@H](Cc1nn[nH]n1)NC(=O)[C@H](Cc1ccc2ccccc2c1)NC(=O)c1cc2cc(Cl)ccc2[nH]1)C(=O)Nc1ccc(OC(F)(F)F)cc1 [Compound 55, (S)-2-((S)-2-((S)-2-(5-Chloro-1H-indole-2-carboxamido)-3-(naphthalen-2-yl)propanamido)-3-(2H-tetrazol-5-yl)propanamido)-N^1-(4-(trifluoromethoxy)phenyl)pentanediamide]
[1]; different concentrations
  TOPFlash luciferase activity: suppressed the TOPFlash luciferase activities in dose-dependent manners

## O=C(O)CC[C@H](NC(=O)[C@H](CC(=O)O)NC(=O)[C@H](Cc1ccc2ccccc2c1)NC(=O)c1cc2cc(Cl)ccc2[nH]1)C(=O)Nc1ccccc1 [Compound 21, (S)-4-((S)-3-Carboxy-2-((S)-2-(5-chloro-1H-indole-2-carboxamido)-3-(naphthalen-2-yl)propanamido)propanamido)-5-oxo-5-(phenylamino)pentanoic Acid]
[2]
  potency improvement over 9: 3.4 fold

## O=C(O)CC[C@H](NC(=O)[C@H](Cc1nn[nH]n1)NC(=O)[C@H](Cc1ccc2ccccc2c1)NC(=O)c1cc2cc(Cl)ccc2[nH]1)C(=O)Nc1ccc(OC(F)(F)F)cc1 [Compound 53, (S)-4-((S)-2-((S)-2-(5-Chloro-1H-indole-2-carboxamido)-3-(naphthalen-2-yl)propanamido)-3-(2H-tetrazol-5-yl)propanamido)-5-oxo-5-((4-(trifluoromethoxy)phenyl)amino)pentanoic Acid]
[3]
  cell-bound concentration: 0.17 nmol/million SW480 cells

## COC(=O)[C@H](CCC(=O)O)NC(=O)[C@H](CC(=O)O)NC(=O)[C@H](Cc1ccc2ccccc2c1)NC(=O)c1cc2c(Cl)cc(Cl)cc2[nH]1 [Compound 19]
[2]
  potency improvement over 9: ~ 3 fold

## COC(=O)[C@H](CCC(=O)O)NC(=O)[C@H](CC(=O)O)NC(=O)[C@H](Cc1ccc2ccccc2c1)NC(=O)Cc1cc2cc(Cl)ccc2[nH]1 [Compound 1]
[4]
  activity in cell-based assays: almost inactive

## COC(=O)[C@H](CCC(=O)O)NC(=O)[C@H](CC(=O)O)NC(=O)[C@H](Cc1ccc2ccccc2c1)NC(=O)Cc1c[nH]c2cc(Cl)ccc12 [Compound 3]
[2]
  inhibitory potency for β-catenin/Tcf PPI in words: great loss of potency

## COC(=O)[C@H](CCC(=O)O)NC(=O)[C@H](CC(=O)O)NC(=O)[C@H](Cc1ccc2ccccc2c1)NC(=O)Cc1c[nH]c2ccc(Cl)cc12 [Compound 2]
[2]
  inhibitory potency for β-catenin/Tcf PPI in words: great loss of potency

## CCOC(=O)CC[C@H](NC(=O)[C@H](CC(=O)OCC)NC(=O)[C@H](Cc1ccc2ccccc2c1)NC(=O)c1cc2cc(OC)ccc2[nH]1)C(=O)OC [(Et)-15]
[1]; concentration of up to 200 μM
  TOPFlash luciferase activity: did not inhibit

## CCOC(=O)CC[C@H](NC(=O)[C@H](Cc1nn[nH]n1)NC(=O)[C@H](Cc1ccc2ccccc2c1)NC(=O)c1cc2cc(Cl)ccc2[nH]1)C(=O)Nc1ccc(OC(F)(F)F)cc1 [Compound 56, Ethyl (S)-4-((S)-2-((S)-2-(5-Chloro-1H-indole-2-carboxamido)-3-(naphthalen-2-yl)propanamido)-3-(2H-tetrazol-5-yl)-propanamido)-5-oxo-5-((4-(trifluoromethoxy)phenyl)amino)-pentanoate]
[1]; different concentrations
  TOPFlash luciferase activity: suppressed the TOPFlash luciferase activities in dose-dependent manners
[5]
  inhibition of β-catenin/Tcf PPI (co-IP): dose-dependently inhibited
[6]
  effect on β-catenin/E-cadherin PPI (co-IP): had no effect
[7]
  effect on β-catenin/APC PPI (co-IP): had no effect
[8]
  inhibition of TNBC cell migration: effectively inhibit
[9]
  inhibition of TNBC cell invasion: effectively inhibit
[3]
  cell-bound concentration: 1.4 nmol/million SW480 cells
[3]; 24 h incubation with SW480 cells in 5 mL DMEM with 10% FBS
  transformation into 53: did not transform into 53
